One assay deals with T1, Cholecystokinin receptor (Rattus norvegicus, UniProt P30551+P30553).
T1 sequence (P30551 whole entry): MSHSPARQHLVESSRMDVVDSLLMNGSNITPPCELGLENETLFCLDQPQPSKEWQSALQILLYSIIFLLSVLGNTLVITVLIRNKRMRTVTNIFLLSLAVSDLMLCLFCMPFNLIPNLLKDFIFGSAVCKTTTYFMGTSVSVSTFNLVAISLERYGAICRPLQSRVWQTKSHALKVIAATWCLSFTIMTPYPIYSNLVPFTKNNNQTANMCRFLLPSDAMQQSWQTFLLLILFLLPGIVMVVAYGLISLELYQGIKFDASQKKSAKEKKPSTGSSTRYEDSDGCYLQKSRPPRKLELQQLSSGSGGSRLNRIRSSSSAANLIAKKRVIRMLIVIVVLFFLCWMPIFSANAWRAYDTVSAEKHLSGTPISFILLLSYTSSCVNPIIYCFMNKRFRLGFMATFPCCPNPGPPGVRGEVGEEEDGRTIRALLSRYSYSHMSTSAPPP
T1 sequence (P30553 whole entry): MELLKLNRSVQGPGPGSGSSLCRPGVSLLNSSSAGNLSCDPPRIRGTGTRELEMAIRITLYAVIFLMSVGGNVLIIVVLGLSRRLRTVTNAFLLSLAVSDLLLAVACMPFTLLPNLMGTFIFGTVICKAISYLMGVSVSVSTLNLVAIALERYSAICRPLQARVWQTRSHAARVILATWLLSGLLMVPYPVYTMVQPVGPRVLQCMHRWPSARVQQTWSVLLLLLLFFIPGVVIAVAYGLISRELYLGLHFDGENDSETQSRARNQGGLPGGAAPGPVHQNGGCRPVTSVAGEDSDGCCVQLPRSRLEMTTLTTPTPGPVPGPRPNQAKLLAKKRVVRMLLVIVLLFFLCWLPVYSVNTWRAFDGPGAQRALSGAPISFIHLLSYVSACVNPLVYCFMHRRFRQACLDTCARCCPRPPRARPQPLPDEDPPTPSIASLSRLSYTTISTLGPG
The class given is protein assay.

Assay [1] deals with GABA-A receptor; anion channel. The experiment in a line: Displacement of [3H]diazepam from rat brain GABA-A benzodiazepine receptor.
Assay [2] concerns Mus musculus. The experiment in a line: In vivo activity on the basis of the ability to antagonize CCK-8 inhibition of charcoal meal gastric emptying in mice after oral administration. The format is functional. The settings on record: Stomach. In a few lines:
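Oral dosing of mice (N ≥ 10/dose) 1 h before sc CCK-8 at 80 μg/kg. The charcoal meal followed CCK-8 by 5 min, with gastric emptying scored 5 min after that. ED50 was obtained by regression analysis using at least three dose levels.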

The species entered for a further assay is Rattus norvegicus. The assay is described as follows: Selectivity of binding to pancreatic CCK and brain benzodiazepine receptors, ratio of IC50.
Assay [3] deals with Mus musculus. The experiment in a line: In vivo activity on the basis of the ability to antagonize CCK-8 inhibition of charcoal meal gastric emptying in mice after intraperitoneal administration. As to conditions: Stomach, ip. The format is functional. In a few lines: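 Mice dosed intraperitoneally 1 h before CCK-8 (80 μg/kg, sc), N ≥ 10/dose. A charcoal meal was given 5 min after CCK-8 and gastric emptying was measured 5 min later. ED50 was derived by regression from at least three dose levels.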

The structures appear in SMILES notation.

The text below walks through data of ChEMBL document CHEMBL1123786, “Design of nonpeptidal ligands for a peptide receptor: cholecystokinin antagonists” (J Med Chem, 1987).

The compound `O=C1[C@@H](Cc2c[nH]c3ccccc23)N=C(c2ccccc2F)c2ccccc2N1CC1CC1` displayed an IC50 at Cholecystokinin receptor of 2.2 µM.

On to `CN1C(=O)[C@@H](Cc2cn(C(=O)c3ccc(Cl)cc3)c3ccccc23)N=C(c2ccccc2F)c2ccccc21`, for which the IC50 against Cholecystokinin receptor is 11 µM.

Consider `CC(C)C[C@@H]1N[C@H]2N(C1=O)c1ccccc1[C@@]2(O)C[C@@H]1NC(=O)c2ccccc2-n2c1nc1ccccc1c2=O` [ASPERLICIN], for which the IC50 in assay [1] worked out at 50 µM. The ED50 in the assay with Mus musculus [2] was above 300 mg/kg. Moreover, in the assay listed under Rattus norvegicus, the Ratio is 0.028.

With `CN1C(=O)[C@@H](Cc2cn(C)c3ccccc23)N=C(c2ccccc2)c2ccccc21`, the concentration for half-maximal inhibition (IC50) against Cholecystokinin receptor stood at 0.1 µM.

`O=C1Nc2ccccc2C(c2ccccc2F)=N[C@@H]1Cc1c[nH]c2ccccc12`: the 50% inhibitory concentration (IC50) in assay [1] is above 100 µM; at Cholecystokinin receptor, 0.5 µM. The ED50 with Mus musculus [3] was 41 mg/kg; in the assay on Mus musculus [2], 104 mg/kg.

The compound `O=C1Nc2ccccc2C(c2ccccc2F)=NC1Cc1c[nH]c2ccc(F)cc12` (stereo not given) had an IC50 at Cholecystokinin receptor of 1.4 µM.

On to `CN1C(=O)[C@@H](Cc2c[nH]c3ccccc23)N=C(c2ccccc2)c2ccccc21`, for which the IC50 on Cholecystokinin receptor amounted to 0.3 µM.

`O=C1Nc2ccccc2C(c2ccccc2F)=NC1C[C@@H]1CNc2ccccc21` (stereo not given in full): on Cholecystokinin receptor, the IC50 is 11 µM.

Regarding `CCCCCN1C(=O)[C@@H](Cc2c[nH]c3ccccc23)N=C(c2ccccc2F)c2ccccc21`, on Cholecystokinin receptor, the IC50 is ~ 100 uM.

On Cholecystokinin receptor, `CN1C(=O)[C@@H](Cc2cn(C)c3ccccc23)N=C(c2ccccc2F)c2ccccc21` yielded an IC50 of 0.36 µM. In addition, the figures for the ED50 in the assay with Mus musculus [3] and in the assay on Mus musculus [2] were 18 mg/kg and 39 mg/kg, respectively.

In turn, `CC(C)C[C@H]1N=C(c2ccccc2)c2cc(Cl)ccc2NC1=O` yielded an IC50 against Cholecystokinin receptor of 42 µM.

`N#CCCN1C(=O)[C@@H](Cc2c[nH]c3ccccc23)N=C(c2ccccc2F)c2ccccc21` had an IC50 against Cholecystokinin receptor of 0.7 µM.

At Cholecystokinin receptor, `O=C1Nc2ccccc2C(c2ccccc2F)=NC1Cc1c[nH]c2cc(F)ccc12` (stereo not given) returned an IC50 of 1.3 µM.

In the case of `O=C1Nc2ccccc2C(c2ccccc2F)=NC1c1ccsc1` (stereo not given), on Cholecystokinin receptor, the IC50 is above 100 µM.

Consider `O=C1Nc2ccc(Cl)cc2C(c2ccccc2)=N[C@H]1Cc1c[nH]c2ccccc12`, for which the half-inhibitory concentration (IC50) in assay [1] was 5.6 µM; at Cholecystokinin receptor, 32 µM. This compound also displayed an ED50 with Mus musculus [2] above 150 mg/kg.

For `NC(=O)CN1C(=O)[C@@H](Cc2c[nH]c3ccccc23)N=C(c2ccccc2F)c2ccccc21`, the IC50 against Cholecystokinin receptor came out at 2.1 µM.

Consider `CN1C(=O)CN=C(c2ccccc2F)c2cc([N+](=O)[O-])ccc21` [FLUNITRAZEPAM], for which the IC50 in assay [1] stood at 0.0017 µM.

Turning to `O=C1Nc2ccc(Cl)cc2C(c2ccccc2)=N[C@@H]1Cc1c[nH]c2ccccc12`, the half-inhibitory concentration (IC50) is above 100 µM in assay [1] and 3.4 µM on Cholecystokinin receptor. Besides, the values for the ED50 in the assay on Mus musculus [3] and in the assay on Mus musculus [2] were 88 mg/kg and above 300 mg/kg, respectively.

`O=C1[C@@H](Cc2c[nH]c3ccccc23)N=C(c2ccccc2F)c2ccccc2N1CC(F)(F)F`: at Cholecystokinin receptor, the IC50 turned out to be 3.6 µM.

At Cholecystokinin receptor, `O=C1Nc2ccccc2C(c2ccccc2)=NC1C[C@@H]1CNc2ccccc21` (stereo not given in full) gave an IC50 of 3.2 µM.

Turning to `CN1C(=O)[C@@H](Cc2c[nH]c3ccccc23)N=C(c2ccccc2)c2cc(Cl)ccc21`, the IC50 against Cholecystokinin receptor amounted to 1.4 µM.

`CCOC(=O)CN1C(=O)[C@@H](Cc2c[nH]c3ccccc23)N=C(c2ccccc2F)c2ccccc21` registered an IC50 at Cholecystokinin receptor of 8.3 µM.

Turning to `CN1C(=O)/C(=C\c2ccsc2)N=C(c2ccccc2)c2ccccc21`, the IC50 on Cholecystokinin receptor came to 25 µM.

With `O=C1[C@H](Cc2c[nH]c3ccccc23)N=C(c2ccccc2)c2cc(Cl)ccc2N1Cc1ccccc1`, the 50% inhibitory concentration (IC50) against Cholecystokinin receptor is above 100 µM.

Take `O=C1Nc2ccccc2C1C[C@H]1N=C(c2ccccc2)c2cc(Cl)ccc2NC1=O` (stereo not given in full): the IC50 on Cholecystokinin receptor turned out to be 24 µM.

For `CN1CC(CC2N=C(c3ccccc3)c3ccccc3N(C)C2=O)c2ccccc21` (stereo not given), at Cholecystokinin receptor, the IC50 is 10 µM.

Consider `O=C(O)CN1C(=O)[C@@H](Cc2c[nH]c3ccccc23)N=C(c2ccccc2F)c2ccccc21`, for which the IC50 was above 100 µM in assay [1] and 0.3 µM against Cholecystokinin receptor. Moreover, it took a dose of 42 mg/kg to reach the 50% effect level with Mus musculus [2] (ED50). Also, the Ratio in the assay listed under Rattus norvegicus was below 0.003.

`CC(C)CC(N)C(=O)N1CC(CC2N=C(c3ccccc3)c3ccccc3NC2=O)c2ccccc21.Cl` (stereo not given) came in with a 50% inhibitory concentration (IC50) against Cholecystokinin receptor of 6.6 µM.

Take `O=C1Nc2ccccc2C(c2ccccc2F)=NC1C[C@H]1CNc2ccccc21` (stereo not given in full): the IC50 at Cholecystokinin receptor amounted to 17 µM.

On Cholecystokinin receptor, `Fc1ccccc1C1=N[C@H](Cc2c[nH]c3ccccc23)CNc2ccccc21` yielded an IC50 of 4 µM.

For `CC1=N[C@H](Cc2c[nH]c3ccccc23)C(=O)Nc2ccccc21`, the IC50 in assay [1] was above 100 µM; against Cholecystokinin receptor, 48 µM.

Compound `O=C(O)CCN1C(=O)[C@@H](Cc2c[nH]c3ccccc23)N=C(c2ccccc2F)c2ccccc21` returned an IC50 against Cholecystokinin receptor of 1.4 µM.

As for `O=C1CN=C(c2ccccc2Cl)c2cc([N+](=O)[O-])ccc2N1` [CLONAZEPAM], the values for the IC50 (in assay [1]; on Cholecystokinin receptor) were 0.0017 µM and above 100 µM, respectively. Also, in the assay filed under Rattus norvegicus, the Ratio was above 58000.

Regarding `CC(C)CC(NC(=O)OC(C)(C)C)C(=O)N1CC(CC2N=C(c3ccccc3)c3ccccc3NC2=O)c2ccccc21` (stereo not given), the IC50 on Cholecystokinin receptor turned out to be 4.7 µM.

Turning to `O=C1[C@@H](Cc2c[nH]c3ccccc23)N=C(c2ccccc2)c2cc(Cl)ccc2N1Cc1ccccc1`, on Cholecystokinin receptor, the IC50 was above 100 µM.

Compound `O=C1Nc2ccccc2C(c2ccccc2F)=NC1Cc1ccsc1` (stereo not given) registered an IC50 on Cholecystokinin receptor of 33 µM.

In the case of `O=C1Nc2ccc(Cl)cc2C(c2ccccc2)=NC1Cc1ccc2ccccc2c1` (stereo not given), on Cholecystokinin receptor, the IC50 stood at 49 µM.

`O=C1Nc2ccc(Cl)cc2C(c2ccccc2Cl)=N[C@@H]1Cc1c[nH]c2ccccc12`: the concentration for half-maximal inhibition (IC50) is above 180 µM in assay [1] and 5 µM against Cholecystokinin receptor. The figures for the 50% effective dose (ED50) in the assay with Mus musculus [3] and in the assay on Mus musculus [2] were 119 mg/kg and above 600 mg/kg, respectively.

Regarding `O=C1Nc2ccccc2C(c2ccccc2)=NC1C[C@H]1CNc2ccccc21` (stereo not given in full), at Cholecystokinin receptor, the IC50 came out at 21 µM.

On Cholecystokinin receptor, `O=C1Nc2ccccc2C(c2ccccc2)=NC1Cc1c[nH]c2ccc(Br)cc12` (stereo not given) returned an IC50 of 2.9 µM.

As for `SC1=Nc2ccc(Cl)cc2C(c2ccccc2)=N[C@@H]1Cc1c[nH]c2ccccc12`, the IC50 against Cholecystokinin receptor is 4.5 µM.

`CN1C[C@@H](CC2N=C(c3ccccc3)c3ccccc3N(C)C2=O)c2ccccc21` (stereo not given in full): the IC50 on Cholecystokinin receptor came out at 13 µM.

The compound `O=C(O)c1ccccc1C1=N[C@H](Cc2c[nH]c3ccccc23)C(=O)Nc2ccccc21` gave an IC50 against Cholecystokinin receptor of 18 µM.

For the compound `O=C1Nc2ccccc2C(c2ccccc2)=N[C@@H]1Cc1c[nH]c2ccccc12`, the IC50 was above 100 µM in assay [1] and 1.2 µM at Cholecystokinin receptor. In the assay with Mus musculus [2], the ED50 is above 150 mg/kg.

In the case of `CCN1C(=O)[C@@H](Cc2c[nH]c3ccccc23)N=C(c2ccccc2F)c2ccccc21`, the IC50 against Cholecystokinin receptor came out at 0.3 µM.

Regarding `CC(C)CCN1C(=O)[C@@H](Cc2c[nH]c3ccccc23)N=C(c2ccccc2F)c2ccccc21`, the half-inhibitory concentration (IC50) at Cholecystokinin receptor is ~ 100 uM.

At Cholecystokinin receptor, `O=C1Nc2ccc(Cl)cc2C(c2ccccc2)=N[C@@H]1Cc1ccccc1` came in with a half-maximal inhibitory concentration (IC50) of 80 µM.

`CN1C(=O)/C(=C/c2ccsc2)N=C(c2ccccc2)c2ccccc21` gave an IC50 against Cholecystokinin receptor of 100 µM.

On Cholecystokinin receptor, `O=C1Nc2ccc(Cl)cc2C(c2ccccc2)=N[C@@H]1Cc1ccc(OCc2ccccc2)cc1` returned an IC50 above 100 µM.

On Cholecystokinin receptor, `O=C1Nc2ccc(Cl)cc2C(c2ccccc2)=N[C@@H]1COCc1ccccc1` gave a half-maximal inhibitory concentration (IC50) of 60 µM.

On to `CN(C)CCN1C(=O)[C@@H](Cc2c[nH]c3ccccc23)N=C(c2ccccc2F)c2ccccc21`, for which, at Cholecystokinin receptor, the IC50 is ~ 100 uM.

In turn, `CN1C(=O)[C@@H](Cc2cn(C)c3ccccc23)N(C(=O)c2ccc(Cl)cc2)C(c2ccccc2F)c2ccccc21` (stereo not given in full) showed an IC50 at Cholecystokinin receptor above 100 µM.

With `CC(=O)N1C(Cc2cn(C)c3ccccc23)C(=O)N(C)c2ccccc2[C@@H]1c1ccccc1F` (stereo not given in full), the IC50 at Cholecystokinin receptor is reported as ~ 100 uM.

On Cholecystokinin receptor, `O=C1Nc2ccccc2C(c2ccccc2F)=N[C@H]1Cc1c[nH]c2ccccc12` showed a 50% inhibitory concentration (IC50) of 10.6 µM.

Regarding `O=C1Nc2ccc(Cl)cc2C(c2ccccc2)=NC1Cc1cccc2ccccc12` (stereo not given), the 50% inhibitory concentration (IC50) against Cholecystokinin receptor came out at 23 µM.

On to `O=C1Nc2ccc(Cl)cc2C(c2ccccc2)N[C@@H]1Cc1c[nH]c2ccccc12` (stereo not given in full), for which, at Cholecystokinin receptor, the IC50 is 12 µM.

Turning to `CN1C(=O)[C@@H](Cc2cn(Cc3ccccc3)c3ccccc23)N=C(c2ccccc2)c2cc(Cl)ccc21`, the IC50 against Cholecystokinin receptor was ~ 150 uM.
